# Rows were chosen to be rich in hits. Some 2.3% of all compounds tested hit in one or more screens of this group.
# TRPC4 potent: positive allosteric modulators of TRPC4, primary screen, cell-based, mouse TRPC4beta, HEK293 mu-opioid, Fluo-4 calcium; hit rate 0.42% among 310,000; B-score at 10 µM; DAMGO EC20, Fluo-4 Ca2+ flux; stronger effect = higher value;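 active = B-score of calcium response area above 5 SD of library B-scores, with initial fluorescence ratio within 5 SD of library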;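 also: B-score of integrated fluorescence ratio over time as area under calcium response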
# TRPC4 agonist: activators of mouse TRPC4 channel, primary screen, Fluo4 calcium, HEK293 TRPC4beta/mu-opioid cells; Fluo4 calcium fluorescence; stronger effect = higher value; B-score at 10 µM; hit rate 0.49% among 310,000; AID 2237, 2010;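 active = B-score above 5 SD of library B-scores, and initial fluorescence ratio not above library mean plus 5 SD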;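 also: positive B-score marks a calcium rise read as TRPC4 activation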
#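 System – HEK293 cells stably co-expressing mouse TRPC4beta and mu-opioid receptor · Signal – Fluo4 calcium-sensitive dye fluorescence, kinetic, 1 Hz baseline · Benchmarks – buffer (low) and maximal DAMGO (high) · Read-out – B score of integrated fluorescence ratio per well · Incubation – dye loading 45 min room temperature, 110 s kinetic read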
# TRPC6 inh: mouse TRPC6 channel inhibitors, primary screen, cell-based, HEK293, membrane potential dye; B-score at 10 µM; ACh-evoked depolarization; stronger effect = lower value; Short transient receptor potential channel 6 (Mus musculus), Q61143; hit rate 1.1% among 310,000;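 active = B-score under library mean minus 3 SD, initial fluorescence not abnormally high, positive integrated signal ratio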;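 also: B-score derived from integrated fluorescence ratio over the kinetic read; more negative B-score means stronger inhibition of depolarization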
# Target sequence (Q61143 whole entry, looked up): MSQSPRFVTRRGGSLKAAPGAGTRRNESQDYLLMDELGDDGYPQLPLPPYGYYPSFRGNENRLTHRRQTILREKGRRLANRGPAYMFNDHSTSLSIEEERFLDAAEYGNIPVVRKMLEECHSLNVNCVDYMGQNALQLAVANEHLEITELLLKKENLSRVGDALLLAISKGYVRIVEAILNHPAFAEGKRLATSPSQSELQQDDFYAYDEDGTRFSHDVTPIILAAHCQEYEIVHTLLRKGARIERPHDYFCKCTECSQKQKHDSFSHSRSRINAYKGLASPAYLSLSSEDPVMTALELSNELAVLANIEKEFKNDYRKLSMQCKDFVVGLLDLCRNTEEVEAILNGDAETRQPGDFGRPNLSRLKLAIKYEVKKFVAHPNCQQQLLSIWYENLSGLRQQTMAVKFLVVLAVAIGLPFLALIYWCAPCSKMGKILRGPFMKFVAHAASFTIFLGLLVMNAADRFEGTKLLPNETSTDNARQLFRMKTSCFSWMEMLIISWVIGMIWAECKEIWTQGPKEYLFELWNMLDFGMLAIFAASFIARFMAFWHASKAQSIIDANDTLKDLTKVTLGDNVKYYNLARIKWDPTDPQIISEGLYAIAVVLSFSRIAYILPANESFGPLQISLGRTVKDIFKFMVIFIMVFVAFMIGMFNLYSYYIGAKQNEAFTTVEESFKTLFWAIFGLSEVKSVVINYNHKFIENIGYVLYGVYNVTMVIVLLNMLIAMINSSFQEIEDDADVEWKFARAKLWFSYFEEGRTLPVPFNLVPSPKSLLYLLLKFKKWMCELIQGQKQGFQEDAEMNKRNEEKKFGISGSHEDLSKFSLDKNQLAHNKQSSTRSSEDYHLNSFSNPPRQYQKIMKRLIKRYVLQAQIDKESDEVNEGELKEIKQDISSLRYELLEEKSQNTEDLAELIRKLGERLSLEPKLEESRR
# TRPC6 activator: mouse TRPC6 channel activators, primary screen, cell-based, HEK293, membrane potential dye. Short transient receptor potential channel 6 (Mus musculus), Q61143. HEK293-TRPC6 membrane potential dye fluorescence; stronger effect = higher value. B-score at 10 µM. hit rate 0.13% among 310,000;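 active = B-score of the integrated fluorescence ratio above library mean plus 3 SD, and starting fluorescence ratio within library mean plus 5 SD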;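 also: higher score means more depolarization so channel activation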
# TRPC4 block: inhibitors of mouse TRPC4 channel, primary screen, Fluo4 calcium, HEK293 TRPC4beta/mu-opioid cells | Short transient receptor potential channel 4 (Mus musculus), Q9QUQ5 | DAMGO-evoked Fluo4 calcium flux; stronger effect = lower value | B-score at 10 µM | hit rate 0.39% among 300,000 | AID 2247, 2010;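 active = B-score over 3 SD under the library average, no early fluorescence shift, positive overall ratio signal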
#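 Signal: kinetic Fluo4 fluorescence imaging of calcium influx. Material: stable TRPC4beta/mu-opioid receptor HEK293 cells. Probe or stimulus: DAMGO in two steps, submaximal then maximal.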
# Active calls of the source: *; i = inactive.
SMILES,TRPC4 potent,TRPC4 agonist,TRPC6 inh,TRPC6 activator,TRPC4 block
COc1cc(OC)cc(C(=O)Nc2ccc(Nc3ccccc3)cc2)c1,i,i,-5*,i,i
COc1ccc(OC)c(-n2c(CNC3CCN(Cc4ccccc4)CC3)nc3ccccc3c2=O)c1,i,73*,i,i,i
CCN(CC1COc2ccccc2O1)C(=S)NCCCN(C)C (stereo not given),12*,i,i,i,i
COCCOC(=O)c1c(N)n(CCCN2CCOCC2)c2nc3ccccc3nc12,i,i,i,i,i
COc1ccc(C(CNC(=O)c2cccc3cccnc23)N(C)C)cc1 (stereo not given),i,108*,i,i,-7*
CC1CC(C)CN(CCCNC(=O)c2ccc(N3CCCC3=O)cc2)C1 (stereo not given),25*,i,i,i,i
Cc1cc(NC(=O)Cn2c(=O)n(CCCCC(=O)NC3CCN(Cc4ccccc4)CC3)c(=O)c3ccccc32)n[nH]1,11*,i,i,i,i
Cc1cc(=O)oc2c3c(cc(OCC(=O)NCCCn4ccnc4)c12)OC(C)(C)CC3,i,i,i,i,i
CCC(C)(NC(=O)c1ccc2c(c1)OCO2)C(=O)NC1CCCCC1 (stereo not given),i,i,i,i,i
CCOC(=O)c1c(NC(=O)C2CCCO2)sc2c1CCC2 (stereo not given),15*,i,i,i,i
COc1ccc(OC)c(CCNC(=O)c2ccc(NC3=NC4CS(=O)(=O)CC4S3)cc2)c1 (stereo not given),i,i,i,i,i
COC(C(=O)N/N=C(\C)c1ccc(C(C)(C)C)cc1)c1ccccc1 (stereo not given),i,i,i,i,i
COc1cc(C(C)=O)ccc1OCC(O)CN1CCN(c2c(C)cccc2C)CC1 (stereo not given),i,48*,i,i,i
CSc1ccc(S(=O)(=O)NCC(=O)OCC(=O)N(C)Cc2ccccc2)cc1[N+](=O)[O-],17*,i,i,i,i
CCNC(=O)C1(c2ccccc2)CCCC1,i,i,i,i,i
C=CCNC(=S)N1CCN(C2CCCCC2)CC1,32*,i,i,i,i
O=Cc1cn(CCOc2ccccc2)c2ccccc12,i,i,i,i,i
Cc1nn(-c2ccccc2)c2c1C(=O)N(Cc1ccccc1)C(=O)C(C)(C)C2,i,i,i,i,i
CCOc1nc(C)cc(C)c1S(=O)(=O)c1cccc(C)c1,19*,i,i,i,i
COc1ccc(S(=O)(=O)Nc2cc3c4c(c2)CCC(=O)N4CCC3)cc1C,i,i,i,i,i
COc1ccc(C2=NN(C(=O)c3ccccc3)C(c3ccc(OC)c(OC)c3)C2)c(O)c1 (stereo not given),i,i,i,i,-7*
OCC1(CC2CCCCO2)CCN(Cc2ccccc2-c2ccco2)CC1 (stereo not given),i,75*,i,i,i
COC(=O)c1ccc(N2CCN(C)CC2)c(NC(=O)c2cccs2)c1,i,142*,i,i,i
O=C(COc1ccc(Br)cc1)N1CCN(S(=O)(=O)/C=C/c2ccccc2)CC1,11*,i,i,i,i
COc1ccccc1NC(=O)COC(=O)c1ccccc1C(=O)N1CCN(c2ccccc2)CC1,11*,i,i,i,i
CC(C)(C)C(=O)Nc1cc(NC(=O)C(C)(C)C)cc(C(=O)Nc2cc(C(=O)O)cc(C(=O)O)c2)c1,i,i,i,i,i
CC(=O)N1CCN(c2ccnc3cc(Cl)ccc23)CC1,i,i,i,i,i
CN1CCN(c2ccc(Cl)cc2NC(=O)c2ccc(S(=O)(=O)N3CCCCCC3)cc2)CC1,i,i,i,i,i
Cc1nn(-c2cc(N3CCCCCC3)ccc2[N+](=O)[O-])c(=O)c2ccccc12,i,i,i,i,i
CC(C)N1C(=O)N(c2cccc(Cl)c2)C(C)(O)CC1(C)C (stereo not given),i,i,i,i,i

# Bioassay records deposited in PubChem BioAssay by Johns Hopkins Ion Channel Center.
